# Reference: ChEMBL document CHEMBL4373687, “Introducing nitrogen atoms to amidoalkylindoles: potent and selective cannabinoid type 2 receptor agonists with improved aqueous solubility” (Medchemcomm, 2019)
# Experiments:
# Cannabinoid receptor 2 [1] = molecular target: T1, Cannabinoid receptor 2 (Homo sapiens, UniProt P34972); assay: Agonist activity at human CB2-receptor expressed in CHO-K1 cells coexpressing G-alpha16 by Fluo-4-AM dye based calcium mobilization assay; format: functional, cell-based
# T1 sequence (P34972 whole entry): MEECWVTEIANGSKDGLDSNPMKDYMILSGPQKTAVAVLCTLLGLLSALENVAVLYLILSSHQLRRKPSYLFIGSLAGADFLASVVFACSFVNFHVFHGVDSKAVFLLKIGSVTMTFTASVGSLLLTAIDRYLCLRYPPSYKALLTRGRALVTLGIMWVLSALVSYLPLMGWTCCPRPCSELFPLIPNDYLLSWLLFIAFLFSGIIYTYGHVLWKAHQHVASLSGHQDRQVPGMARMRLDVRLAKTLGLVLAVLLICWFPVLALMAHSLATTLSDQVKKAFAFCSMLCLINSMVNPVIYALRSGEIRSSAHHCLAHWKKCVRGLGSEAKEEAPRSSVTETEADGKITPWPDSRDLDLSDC
# Cannabinoid receptor 2 [2] = molecular target: T1, Cannabinoid receptor 2; assay: Agonist activity at human CB2-receptor expressed in CHO-K1 cells coexpressing G-alpha16 at 10 uM by Fluo-4-AM dye based calcium mobilization assay; format: functional, cell-based
# Summary of the method: (§1)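 CHO-K1 cells stably co-expressing Gα16 and human CB1 or CB2, seeded 24 h. Loaded with 2 μM fluo-4 AM in HBSS (with sulfinpyrazone, pH 7.4) at 37 °C for 45 min. Compound added and calcium fluorescence recorded (ex 485/em 525 nm). CP55940 positive control, DMSO negative control. Compounds with >50% activation at 10 μM got eight-point curves in triplicate, sigmoidal fit for EC50.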
# Cannabinoid receptor 2 [3] = molecular target: T1, Cannabinoid receptor 2; assay: Antagonist activity at human CB2-receptor expressed in CHO-K1 cells coexpressing G-alpha16 pre-incubated for 10 mins and later treated with 100 nM CB-receptor agonist, CP55940 by Fluo-4-AM dye based calcium mobilization assay; format: functional, cell-based
# Summary of the method: (§2)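 CHO-K1 cells stably co-expressing Gα16 and human CB1 or CB2, loaded with 2 μM fluo-4 AM in HBSS pH 7.4 at 37 °C for 45 min. Pre-incubated with compound for 10 min at room temperature, then CP55940 added at 100 nM. Peak calcium read over 60 s (ex 485/em 525 nm). Rimonabant positive control. Actives got eight-point curves in triplicate, sigmoidal fit for IC50.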
# Cannabinoid receptor 1 [4] = molecular target: T2, Cannabinoid receptor 1 (Homo sapiens, UniProt P21554); assay: Antagonist activity at human CB1-receptor expressed in CHO-K1 cells coexpressing G-alpha16 at 10 uM pre-incubated for 10 mins and later treated with 100 nM CB-receptor agonist, CP55940 by Fluo-4-AM dye based calcium mobilization assay; format: cell-based; summary of the method: as §2
# T2 sequence (P21554 whole entry): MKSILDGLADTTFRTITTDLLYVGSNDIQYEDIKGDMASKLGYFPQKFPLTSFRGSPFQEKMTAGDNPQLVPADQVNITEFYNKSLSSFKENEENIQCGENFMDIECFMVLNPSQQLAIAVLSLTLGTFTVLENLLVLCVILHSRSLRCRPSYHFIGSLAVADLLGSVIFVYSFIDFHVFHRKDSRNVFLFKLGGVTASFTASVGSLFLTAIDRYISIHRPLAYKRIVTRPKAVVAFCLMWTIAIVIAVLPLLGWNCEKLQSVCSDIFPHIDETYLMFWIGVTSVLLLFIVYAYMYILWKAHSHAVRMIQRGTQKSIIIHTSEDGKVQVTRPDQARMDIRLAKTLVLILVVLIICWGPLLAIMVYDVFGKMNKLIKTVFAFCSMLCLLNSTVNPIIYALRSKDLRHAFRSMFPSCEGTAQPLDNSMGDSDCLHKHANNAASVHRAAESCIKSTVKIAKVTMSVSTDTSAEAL
# Cannabinoid receptor 1 [5] = molecular target: T2, Cannabinoid receptor 1; assay: Agonist activity at human CB1-receptor expressed in CHO-K1 cells coexpressing G-alpha16 at 10 uM by Fluo-4-AM dye based calcium mobilization assay; format: cell-based; conditions: cho-k1, 10 µM; summary of the method: as §1
# Cannabinoid receptor 1 [6] = molecular target: T2, Cannabinoid receptor 1; assay: Agonist activity at human CB1-receptor expressed in CHO-K1 cells coexpressing G-alpha16 by Fluo-4-AM dye based calcium mobilization assay; format: cell-based
# Cannabinoid receptor 2 [7] = molecular target: T1, Cannabinoid receptor 2; assay: Antagonist activity at human CB2-receptor expressed in CHO-K1 cells coexpressing G-alpha16 at 10 uM pre-incubated for 10 mins and later treated with 100 nM CB-receptor agonist, CP55940 by Fluo-4-AM dye based calcium mobilization assay; format: functional, cell-based; summary of the method: as §2
# Cannabinoid receptor 1 [8] = molecular target: T2, Cannabinoid receptor 1; assay: Antagonist activity at human CB1-receptor expressed in CHO-K1 cells coexpressing G-alpha16 pre-incubated for 10 mins and later treated with 100 nM CB-receptor agonist, CP55940 by Fluo-4-AM dye based calcium mobilization assay; format: cell-based; summary of the method: as §2
# Cannabinoid receptor 2 [9] = molecular target: T1, Cannabinoid receptor 2; assay: Agonist activity at human CB2-receptor expressed in CHO-K1 cells coexpressing G-alpha16 assessed as maximum efficacy by Fluo-4-AM dye based calcium mobilization assay relative to CP55940; format: functional, cell-based; summary of the method: as §1
# Cannabinoid receptor 1 [10] = molecular target: T2, Cannabinoid receptor 1; assay: Agonist activity at human CB1-receptor expressed in CHO-K1 cells coexpressing G-alpha16 assessed as maximum efficacy by Fluo-4-AM dye based calcium mobilization assay relative to CP55940; format: cell-based; summary of the method: as §1
# [11] = Kinetic aqueous solubility of compound in phosphate-buffer containing 1% DMSO ultrasonicated for 10 mins at pH 7.4 measured using 80-95% methanol in water as gradient for 19 mins by HPLC analysis; format: physicochemical; conditions: pH 7.4, 10 min
# Summary of the method: (§3)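 Kinetic solubility: 10 mM DMSO stock diluted into 10 mM phosphate buffer pH 7.4 or 1.4 (final 1% DMSO), sonicated 10 min at room temperature, filtered 0.22 μm. Quantified by C18 HPLC against a standard curve. Gradient 80–95% methanol/water with trifluoroacetic acid over 19 min at 1.2 mL/min. n = 3.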
# [12] = Kinetic aqueous solubility of compound in phosphate-buffer containing 1% DMSO ultrasonicated for 10 mins at pH 1.4 measured using 80-95% methanol in water as gradient for 19 mins by HPLC analysis; format: physicochemical; conditions: pH 1.4, 10 min; summary of the method: as §3
Structure (SMILES),EC50 (Cannabinoid receptor 2 [1]; cho-k1),Activity (Cannabinoid receptor 2 [2]) [%],IC50 (Cannabinoid receptor 2 [3]; cho-k1),inhibition at 10 µM (Cannabinoid receptor 1 [4]) [%],Activity (Cannabinoid receptor 1 [5]) [%],EC50 (Cannabinoid receptor 1 [6]; cho-k1),inhibition (Cannabinoid receptor 2 [7]) [%],IC50 (Cannabinoid receptor 1 [8]),EC50 (Cannabinoid receptor 2 [1]; read-out: EC50) [nM],Emax (Cannabinoid receptor 2 [9]) [%],Emax (Cannabinoid receptor 1 [10]) [%],EC50 (Cannabinoid receptor 1 [6]; read-out: EC50) [nM],IC50 (Cannabinoid receptor 2 [3]; read-out: IC50) [nM],Kinetic_solubility [11] [uM/L],log(Kinetic_solubility) [11],Kinetic_solubility [12] [uM/L],log(Kinetic_solubility) [12]
CCCCCn1c(C(=O)NC23CC4CC(CC(C4)C2)C3)cc2cnccc21,Not Active,< 50,Not Active,< 50,< 50,Not Active,< 50,Not Active,–,–,–,–,–,–,–,–,–
O=C(NC12CC3CC(CC(C3)C1)C2)c1cc2cccnc2[nH]1,–,> 50,Not Active,< 50,< 50,Not Active,< 50,Not Active,290,40.7,–,–,–,–,–,–,–
O=C(NC12CC3CC(CC(C3)C1)C2)c1cc2ncccc2n1CCN1CCOCC1,Not Active,< 50,Not Active,< 50,< 50,Not Active,< 50,Not Active,–,–,–,–,–,–,–,–,–
CCCCCn1nc(C(=O)NC23CC4CC(CC(C4)C2)C3)c2ccccc21,–,> 50,Not Active,< 50,> 50,–,< 50,Not Active,92,58.5,99.6,38,–,–,–,–,–
O=C(NC12CC3CC(CC(C3)C1)C2)c1c[nH]c2cccnc12,Not Active,< 50,Not Active,< 50,< 50,Not Active,< 50,Not Active,–,–,–,–,–,–,–,–,–
CCCCCn1c(C(=O)NC23CC4CC(CC(C4)C2)C3)cc2ncccc21,–,> 50,Not Active,< 50,< 50,Not Active,< 50,Not Active,220,50,–,–,–,–,–,–,–
O=C(NC12CC3CC(CC(C3)C1)C2)c1cc2cnccc2[nH]1,–,> 50,Not Active,< 50,< 50,Not Active,< 50,Not Active,2000,121,–,–,–,–,–,–,–
CCCCCn1cc(C(=O)NC23CC4CC(CC(C4)C2)C3)c2ncccc21,Not Active,< 50,–,< 50,> 50,–,> 50,Not Active,–,–,48.2,180,12,–,–,–,–
O=C(NC12CC3CC(CC(C3)C1)C2)c1c[nH]c2ncccc12,Not Active,< 50,–,< 50,< 50,Not Active,> 50,Not Active,–,–,–,–,6500,–,–,–,–
O=C(NC12CC3CC(CC(C3)C1)C2)c1nn(CCN2CCOCC2)c2ccccc12,–,> 50,Not Active,< 50,> 50,–,< 50,Not Active,58,85.3,109,300,–,–,–,–,–
O=C(NC12CC3CC(CC(C3)C1)C2)c1cn(CCN2CCOCC2)c2cccnc12,Not Active,< 50,Not Active,< 50,< 50,Not Active,< 50,Not Active,–,–,–,–,–,–,–,–,–
O=C(NC12CC3CC(CC(C3)C1)C2)c1cn(CCN2CCOCC2)c2ccncc12,Not Active,< 50,Not Active,< 50,< 50,Not Active,< 50,Not Active,–,–,–,–,–,–,–,–,–
O=C(NC12CC3CC(CC(C3)C1)C2)c1nc2ccccc2[nH]1,–,> 50,Not Active,< 50,< 50,Not Active,< 50,Not Active,520,85.3,–,–,–,–,–,–,–
CCCCCn1c(C(=O)NC23CC4CC(CC(C4)C2)C3)nc2ccccc21,–,> 50,Not Active,< 50,< 50,Not Active,< 50,Not Active,320,62.2,–,–,–,–,–,–,–
CCCCCn1cc(C(=O)NC23CC4CC(CC(C4)C2)C3)c2cccnc21,–,> 50,Not Active,< 50,> 50,–,< 50,Not Active,32,79.4,39.1,740,–,–,–,–,–
O=C(NC12CC3CC(CC(C3)C1)C2)c1cc2cnccc2n1CCN1CCOCC1,Not Active,< 50,Not Active,< 50,< 50,Not Active,< 50,Not Active,–,–,–,–,–,–,–,–,–
CCCCCn1cc(C(=O)NC23CC4CC(CC(C4)C2)C3)c2cnccc21,Not Active,< 50,–,< 50,> 50,–,> 50,Not Active,–,–,41,2100,260,–,–,–,–
O=C(NC12CC3CC(CC(C3)C1)C2)c1cc2ncccc2[nH]1,–,> 50,Not Active,< 50,< 50,Not Active,< 50,Not Active,590,38,–,–,–,–,–,–,–
CCCCCn1c(C(=O)NC23CC4CC(CC(C4)C2)C3)cc2cccnc21,–,> 50,Not Active,< 50,< 50,Not Active,< 50,Not Active,920,46.2,–,–,–,–,–,–,–
O=C(NC12CC3CC(CC(C3)C1)C2)c1nc2ccccc2n1CCN1CCOCC1,Not Active,< 50,–,< 50,< 50,Not Active,> 50,Not Active,–,–,–,–,36,–,–,–,–
O=C(NC12CC3CC(CC(C3)C1)C2)c1cc2ccccc2n1CCCCO,–,–,–,–,–,–,–,–,–,–,–,–,–,23.71,-4.63,16.77,-4.78
O=C(NC12CC3CC(CC(C3)C1)C2)c1cc2cccnc2n1CCN1CCOCC1,Not Active,< 50,–,< 50,> 50,–,> 50,Not Active,–,–,88.4,650,78,–,–,–,–
O=C(NC12CC3CC(CC(C3)C1)C2)c1c[nH]c2ccncc12,Not Active,< 50,Not Active,< 50,< 50,Not Active,< 50,Not Active,–,–,–,–,–,–,–,–,–
